Measured values published in ChEMBL document CHEMBL1126285, “Novel benzothiophene-, benzofuran-, and naphthalenecarboxamidotetrazoles as potential antiallergy agents” (J Med Chem, 1992).

Columns and labels:
Homo sapiens [1] = organism: Homo sapiens; assay: Evaluated for the inhibition of human basophil histamine release stimulated by anti-Immunoglobulin E (IgE) at a concentration of 33 uM; assay type: functional
In short: (§1)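 Whole blood from well-characterized allergic donors; after red-cell sedimentation, leukocytes were washed and resuspended in buffer, preincubated with compound, then challenged with anti-IgE. Histamine was read by automated fluorometric assay, with inhibition taken against anti-IgE-challenged nondrug controls. IC50 runs used 3-fold steps over 1-100 μM.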

Homo sapiens [2] = organism: Homo sapiens; assay: Evaluated for the inhibition of superoxide (O2 -) anion release from human neutrophils; assay type: functional
In short: (§2)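 Neutrophil preparations (~98% purity) were isolated by Ficoll-Hypaque gradient centrifugation of anticoagulant-treated venous blood and stimulated with serum-opsonized zymosan. Respiratory burst was read as superoxide-mediated reduction of cytochrome C.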

Homo sapiens [3] = organism: Homo sapiens; assay: Evaluated for the inhibition of human basophil histamine release stimulated by anti-Immunoglobulin E (IgE) at a concentration of 10 uM; assay type: functional; in short: as §1
Homo sapiens [4] = organism: Homo sapiens; assay: Evaluated for the inhibition of human basophil histamine release stimulated by anti-Immunoglobulin E (IgE) at a concentration of 10 uM; inactive; assay type: functional; in short: as §1
[5] = Compound was evaluated for the inhibition of human basophil histamine release stimulated by anti-Immunoglobulin E (IgE) at a concentration of 33 uM; inactive; assay type: functional; in short: as §1
Homo sapiens [6] = organism: Homo sapiens; assay: Inhibition of anti-IgE stimulated release of Thromboxane B2 (TXB2) from human chopped lung by 50% of control value; assay type: functional
In short: (§3)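 Human lung tissue (~400 mg portions) was incubated 10 min in Tyrode's buffer at 37 °C, dosed with drug or vehicle, and challenged 10 min later with anti-IgE (final 3:1000) for 30 min. Supernatant leukotrienes or thromboxane were measured by RIA kits, giving the concentration for 50% inhibition of control release.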

Homo sapiens [7] = organism: Homo sapiens; assay: Inhibition of anti-IgE stimulated release of histamine from human chopped lung by 50% of control value; assay type: functional
In short: (§4)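 Human lung tissue was washed, and ~400 mg portions were placed in 37 °C buffer. After 10 min in Tyrode's buffer, drug or vehicle was added; 10 min later, tissue was challenged with anti-IgE (final dilution 3:1000) for 30 min. Supernatant histamine was assayed, giving the concentration for 50% inhibition versus control.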

Homo sapiens [8] = organism: Homo sapiens; assay: Inhibition of anti-IgE stimulated release of leukotriene C4/D4 (LTC4/D4) from human chopped lung by 50% of control value; assay type: functional; in short: as §3
[9] = Compound was evaluated for the inhibition of superoxide (O2 -) anion release from human neutrophils at 100 uM; inactive; assay type: functional; in short: as §2
[10] = Compound was evaluated for the inhibition of serum-opsonized zymosan stimulated superoxide (O2-) release from human neutrophil; assay type: functional; in short: as §2
[11] = Compound was evaluated for the inhibition of serum-opsonized zymosan stimulated superoxide (O2-) release from human eosinophil; assay type: functional
In short: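 Eosinophils were enriched above 95% purity by discontinuous Percoll gradient centrifugation after Ficoll-Hypaque separation of venous blood leukocytes. Cells were stimulated with serum-opsonized zymosan, and superoxide was measured as cytochrome C reduction.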

[12] = molecular target: T1, Eosinophil peroxidase (Homo sapiens) (UniProt P11678); assay: Compound was evaluated for the inhibition of serum-opsonized zymosan stimulated eosinophil peroxidase release from human eosinophil; Inactive; assay type: functional; details: concentration not given here
T1 sequence (whole entry): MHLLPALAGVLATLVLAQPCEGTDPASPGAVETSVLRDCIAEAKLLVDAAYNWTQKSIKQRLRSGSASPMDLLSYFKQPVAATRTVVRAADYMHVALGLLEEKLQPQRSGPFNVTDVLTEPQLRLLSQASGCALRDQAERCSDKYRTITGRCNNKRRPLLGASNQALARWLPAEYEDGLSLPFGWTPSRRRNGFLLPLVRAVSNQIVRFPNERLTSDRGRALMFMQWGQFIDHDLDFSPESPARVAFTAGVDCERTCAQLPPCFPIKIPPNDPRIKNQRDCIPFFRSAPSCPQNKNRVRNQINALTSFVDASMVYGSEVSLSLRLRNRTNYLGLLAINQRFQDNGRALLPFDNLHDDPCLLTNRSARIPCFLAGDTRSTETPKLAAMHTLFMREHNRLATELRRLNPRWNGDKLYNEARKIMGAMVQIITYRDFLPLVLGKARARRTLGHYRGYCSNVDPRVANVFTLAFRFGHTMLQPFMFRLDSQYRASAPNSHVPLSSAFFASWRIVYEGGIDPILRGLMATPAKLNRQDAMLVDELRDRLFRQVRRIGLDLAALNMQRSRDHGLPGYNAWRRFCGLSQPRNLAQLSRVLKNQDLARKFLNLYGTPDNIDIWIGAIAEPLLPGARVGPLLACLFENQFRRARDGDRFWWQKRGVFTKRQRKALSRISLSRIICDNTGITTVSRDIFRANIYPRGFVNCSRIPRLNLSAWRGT

[13] = Concentration inhibiting anti-IgE stimulated release of histamine from human chopped lung by 50% of control value; assay type: functional, tissue-based; in short: as §4
Homo sapiens [14] = organism: Homo sapiens; assay: Compound was evaluated for the inhibition of anti-IgE stimulated TXB2 release from human basophil; assay type: functional
[15] = Concentration inhibiting anti-IgE stimulated release of leukotriene C4/D4 (LTC4/D4) from human chopped lung by 50% of control value; assay type: functional, tissue-based; in short: as §3
[16] = Compound was evaluated for the inhibition of anti-IgE stimulated histamine release from human basophil; assay type: functional; in short: as §1
Homo sapiens [17] = organism: Homo sapiens; assay: Compound was evaluated for the inhibition of serum-opsonized zymosan stimulated TXB2 release from human neutrophil; assay type: functional
In short: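 Human polymorphonuclear leukocytes (~98% neutrophils) came from anticoagulant-treated venous blood via Ficoll-Hypaque centrifugation. They were stimulated with serum-opsonized zymosan, and TxB2 release was measured by radioimmunoassay.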

| Structure (SMILES) | IC50 (Homo sapiens [2]) [µM] | inhibition at 33 µM (Homo sapiens [1]) [%] | inhibition at 10 µM (Homo sapiens [3]) [%] | inhibition at 10 µM (Homo sapiens [4]) [%] | other results |
| --- | --- | --- | --- | --- | --- |
| CC(C)Oc1c(C(=O)Nc2nn[nH]n2)sc2ccc(Cl)cc12 | > 100 | 92 | 73 | – | – |
| CC(C)Oc1c(C(=O)Nc2nn[nH]n2)sc2ccccc12 | > 100 | 65.8 | 27.5 | – | – |
| COc1ccc2c(OC(C)C)c(C(=O)Nc3nn[nH]n3)ccc2c1 | – | 72.7 | 31.3 | – | – |
| CCCc1c2oc(C(=O)O)cc(=O)c2cc2c(=O)cc(C(=O)O)n(CC)c12 [NEDOCROMIL] | – | – | – | < 25 | inhibition at 33 µM [5]: < 25% |
| COc1cc2sc(C(=O)Nc3nn[nH]n3)c(OCc3ccccc3)c2cc1OC | 40 | 90.7 | 90.3 | – | IC50 (Homo sapiens [6]): < 0.74 µM; IC50 (Homo sapiens [7]): 2.5 µM; IC50 (Homo sapiens [8]): 1.3 µM |
| COc1ccc2sc(C(=O)Nc3nn[nH]n3)c(OCc3ccccc3)c2c1 | 23.4 | 84.5 | 80.8 | – | – |
| COc1ccc2sc(C(=O)Nc3nn[nH]n3)c(Oc3ccccc3)c2c1 | 10.1 | 91.3 | 96.3 | – | IC50 (Homo sapiens [6]): 4.9 µM; IC50 (Homo sapiens [7]): 3.5 µM; IC50 (Homo sapiens [8]): 1.1 µM |
| Cc1ccc2sc(C(=O)Nc3nn[nH]n3)c(OC(C)C)c2c1 | – | – | – | < 25 | inhibition at 100 µM [9]: < 5%; inhibition at 33 µM [5]: < 25% |
| COc1cc2sc(C(=O)Nc3nn[nH]n3)c(OC(C)C)c2cc1OC | 17.7 | 81.7 | 80 | – | IC50 (Homo sapiens [6]): < 0.75 µM; IC50 (Homo sapiens [7]): 4.5 µM; IC50 (Homo sapiens [8]): 0.3 µM |
| COc1ccc2sc(C(=O)Nc3nnn[nH]3)c(OC(C)C)c2c1 | 14.5 | 97.3 | 94.7 | – | IC50 (Homo sapiens [6]): 0.3 µM; IC50 [10]: 14.5 µM; IC50 [11]: 5.5 µM; inhibition [12]: < 20%; IC50 [13]: 2.3 µM; IC50 (Homo sapiens [14]): 0.2 µM; IC50 [15]: 0.3 µM; IC50 [16]: 1.1 µM; IC50 (Homo sapiens [17]): 4.5 µM |
| COc1cc2sc(C(=O)Nc3nn[nH]n3)c(Oc3ccccc3)c2cc1OC | 5.7 | 93.6 | 96 | – | IC50 (Homo sapiens [6]): < 0.75 µM; IC50 (Homo sapiens [7]): 4.9 µM; IC50 (Homo sapiens [8]): 9.7 µM |
| CC(C)Oc1c(C(=O)Nc2nn[nH]n2)sc2ccc([N+](=O)[O-])cc12 | – | 53 | – | < 25 | inhibition at 100 µM [9]: < 5% |
| COc1ccc2sc(C(=O)Nc3nn[nH]n3)c(OC(C)(C)C)c2c1 | > 100 | 100 | 62 | – | – |
| CC(C)Oc1c(C(=O)Nc2nn[nH]n2)sc2ccc(O)cc12 | 47.8 | 86 | – | < 25 | – |
| CCOc1c(C(=O)Nc2nn[nH]n2)sc2ccc(OC)cc12 | > 100 | 98 | 92.5 | – | – |

Continued, in another order:

| IC50 (Homo sapiens [2]) [µM] | Structure (SMILES) | inhibition at 33 µM (Homo sapiens [1]) [%] | inhibition at 10 µM (Homo sapiens [3]) [%] | inhibition at 10 µM (Homo sapiens [4]) [%] | other results |
| --- | --- | --- | --- | --- | --- |
| > 100 | CC(C)Oc1c(C(=O)Nc2nn[nH]n2)sc2ccc(Oc3ccccc3)cc12 | 55 | – | < 25 | – |
| 42.5 | COc1ccc2c(OC(C)C)c(C(=O)Nc3nn[nH]n3)oc2c1 | 99.5 | 77 | – | – |
| > 100 | COc1ccc2oc(C(=O)Nc3nn[nH]n3)c(OC(C)C)c2c1 | 43.3 | – | < 25 | – |
| 37 | COc1ccc2c(OC(C)C)c(C(=O)Nc3nn[nH]n3)sc2c1 | 88.6 | 92 | – | IC50 (Homo sapiens [6]): 0.3 µM; IC50 (Homo sapiens [7]): 0.9 µM; IC50 (Homo sapiens [8]): 0.4 µM |
| > 100 | COc1cccc2c(OC(C)C)c(C(=O)Nc3nn[nH]n3)sc12 | < 25 | – | < 25 | – |
| > 100 | CC(C)Oc1c(C(=O)Nc2nn[nH]n2)sc2ccc(OCc3ccccc3)cc12 | 41.6 | – | < 25 | – |
| > 100 | COc1ccc2sc(C(=O)Nc3nn[nH]n3)c(OC)c2c1 | 97.3 | 59.8 | – | – |
| > 100 | COc1ccc2c(c1)c(OC(C)C)c(C(=O)Nc1nn[nH]n1)n2-c1ccccc1 | 82 | 46 | – | IC50 (Homo sapiens [6]): 12 µM; IC50 (Homo sapiens [7]): 11 µM; IC50 (Homo sapiens [8]): 12 µM |
| > 100 | COc1ccc2ccc(C(=O)Nc3nn[nH]n3)c(OC(C)C)c2c1 | 90.5 | 51 | – | – |
| > 100 | COc1ccc2c(OC(C)C)c(C(=O)Nc3nn[nH]n3)sc2c1Cl | – | – | < 25 | inhibition at 33 µM [5]: < 25% |
